Source: ChEMBL document CHEMBL2057177, “Analogues of fenarimol are potent inhibitors of Trypanosoma cruzi and are efficacious in a murine model of Chagas disease” (J Med Chem, 2012)
In brackets after ≈: the same amount, converted by molar mass. Activity calls are given as the source filed them. No cut-off for these calls is given here.

What was measured:
Trypanosoma cruzi [1] = test: Antitrypanosomal activity against trypomastigotes of Trypanosoma cruzi Tulahuen expressing the beta- galactosidase gene infected rat L6 cells after 96 hrs; type: functional, organism-based; settings: L6, 96 h
Summary of the method: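 Tulahuén trypomastigotes expressing β-galactosidase, maintained by serial passage in L6 cells. L6 cells seeded and left 24 h at 37 °C, 5% CO2, then infected at MOI 3 for 48 h. Compound exposure 96 h, benznidazole control. CPRG with 0.3% Nonidet P-40 added, absorbance at 530 nm after 4−6 h. IC50 taken from % inhibition curve; mean of at least two assays.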

CYP3A4/5 [2] = molecular target: T1, CYP3A4/5 (Homo sapiens, UniProt P08684+P20815); test: Inhibition of CYP3A4/5 in human liver microsomes; type: ADME, Microsome
[3] = Elimination half life in Sprague-Dawley rat at 4.8 mg/kg, iv; type: ADME, organism-based; set-up: dose 4.8 mg/kg, route intravenous; settings: in vivo, read-out: beta t1/2 (converted)
Summary of the method: (§1)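 Overnight-fasted male Sprague–Dawley rats (272–320 g), n = 2 per route. IV dose given as a 10 min jugular infusion in aqueous solution; oral dose by gavage as aqueous suspension. Arterial blood taken via carotid cannula up to 24 h. Plasma measured by LC-MS after acetonitrile precipitation. Noncompartmental analysis. Blood clearance = plasma clearance divided by in vitro blood/plasma ratio. Bioavailability from mean dose-normalised AUC0–inf, oral versus IV.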

[4] = Apparent volume of distribution at steady state in Sprague-Dawley rat at 4.8 mg/kg, iv; type: ADME, organism-based; set-up: dose 4.8 mg/kg, route intravenous; settings: in vivo, read-out: Vdss(app); summary of the method: as §1
[5] = Oral bioavailability in Sprague-Dawley rat at 15.7 mg/kg; type: ADME, organism-based; settings: in vivo; summary of the method: as §1
[6] = Blood Clearance in Sprague-Dawley rat at 4.8 mg/kg, iv; type: ADME, organism-based; set-up: dose 4.8 mg/kg, route intravenous; settings: whole blood; summary of the method: as §1
[7] = Kinetic solubility of the compound at pH 6.5 by nephelometric analysis; type: physicochemical; settings: buffer, read-out: Kinetic_solubility
CYP3A4/5 [8] = molecular target: T1, CYP3A4/5; test: Inhibition of […] in human liver microsomes at 20 uM; type: ADME, Microsome
[9] = Plasma concentration in Swiss mouse at 50 mg/kg, po after 1 hr; type: ADME, organism-based; set-up: dose 50 mg/kg, route oral
Summary of the method: (§2)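 Nonfasted male Swiss outbred mice (23.8–39.9 g), fed throughout. Dosed by oral gavage as solution or suspension in aqueous vehicle. Plasma assayed by LC-MS against blank-plasma standards after acetonitrile precipitation; LLOQ 0.001–0.015 μM.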

[10] = Plasma concentration in Swiss mouse at 20 mg/kg, po after 1 hr; type: ADME, organism-based; set-up: dose 20 mg/kg, route oral; summary of the method: as §2
[11] = Plasma concentration in Swiss mouse at 20 mg/kg, po after 8 hrs; type: ADME, organism-based; set-up: dose 20 mg/kg, route oral; summary of the method: as §2
Trypanosoma cruzi [12] = test: Antitrypanosomal activity against trypomastigotes of Trypanosoma cruzi Tulahuen infected immunosuppressed Swiss mouse assessed as level of parasite in blood at 20 mg/kg, po administered after 2 cycles of immunosuppression qd for 10 days; type: functional, organism-based; set-up: dose 20 mg/kg
Summary of the method: (§3)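 Female Swiss mice infected ip with Tulahuén parasites; oral gavage dosing in HPMC vehicle, daily from day 8 post-infection. Dosing is followed by 10 days without compound. If blood is then parasite-free, mice receive cyclophosphamide ip 50 mg/kg/day, up to three cycles (4 days on, 3 rest). Parasitemia counted in tail-prick blood by hemocytometer.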

Trypanosoma cruzi [13] = test: Antitrypanosomal activity against trypomastigotes of Trypanosoma cruzi Tulahuen infected in Swiss mouse model of chagas disease assessed as decrease in parasite level in blood at 20 mg/kg, po administered 8 day after post infection qd for 20 days; type: functional; set-up: scale not given: the % may be the effect or the level left
Summary of the method: (§4)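 Female outbred Swiss mice, about 8 weeks old, infected ip with Tulahuén parasites; five mice per group. Daily dosing starts day 8 post-infection. Oral doses given by gavage in HPMC vehicle (0.5% HPMC, 0.4% Tween 80, 0.5% benzyl alcohol); ip doses in PBS with 0.4% Tween 80 and 10% PEG400. Tail-prick blood taken days 8, 9, 12, 14, 16, 19 and 27 post-infection, red cells lysed, and live trypomastigotes counted by hemocytometer. % efficacy = (vehicle mean − treated mean)/vehicle mean × 100. Survival recorded as surviving/infected-and-treated.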

[14] = Plasma concentration in Swiss mouse at 50 mg/kg, po after 24 hrs; type: ADME, organism-based; set-up: dose 50 mg/kg, route oral; summary of the method: as §2
Trypanosoma cruzi [15] = test: Antitrypanosomal activity against trypomastigotes of Trypanosoma cruzi Tulahuen infected in Swiss mouse model of chagas disease assessed as increase of host survival at 2 mg/kg, po administered 8 days after post infection qd for 5 days; type: functional, organism-based; set-up: dose 2 mg/kg; summary of the method: as §4
Trypanosoma cruzi [16] = test: Antitrypanosomal activity against trypomastigotes of Trypanosoma cruzi Tulahuen infected in Swiss mouse model of chagas disease assessed as decrease in parasite level in blood at 10 mg/kg, ip administered 8 days after post infection qd for 5 days; type: functional; set-up: scale not given: the % may be the effect or the level left; settings: route intraperitoneal; summary of the method: as §4
[17] = Plasma concentration in Swiss mouse at 50 mg/kg, po after 8 hrs; type: ADME, organism-based; set-up: dose 50 mg/kg, route oral; summary of the method: as §2
Trypanosoma cruzi [18] = test: Antitrypanosomal activity against trypomastigotes of Trypanosoma cruzi Tulahuen infected in Swiss mouse model of chagas disease assessed as decrease in parasite level in blood at 2 mg/kg, po administered 8 days after post infection qd for 5 days; set-up: scale not given: the % may be the effect or the level left
Trypanosoma cruzi [19] = test: Antitrypanosomal activity against trypomastigotes of Trypanosoma cruzi Tulahuen infected in Swiss mouse model of chagas disease assessed as increase of host survival at 10 mg/kg, po administered 8 days after post infection qd for 5 days; type: functional, organism-based; set-up: dose 10 mg/kg; summary of the method: as §4
Trypanosoma cruzi [20] = test: Antitrypanosomal activity against trypomastigotes of Trypanosoma cruzi Tulahuen infected in Swiss mouse model of chagas disease assessed as level of parasite in blood at 20 mg/kg, po qd for 20 days measured after 30 day; type: functional, organism-based; set-up: dose 20 mg/kg; summary of the method: as §3
Trypanosoma cruzi [21] = test: Antitrypanosomal activity against trypomastigotes of Trypanosoma cruzi Tulahuen infected in Swiss mouse model of chagas disease assessed as decrease in parasite level in blood at 50 mg/kg, po administered 8 days after post infection qd for 5 days; type: functional; set-up: scale not given: the % may be the effect or the level left; summary of the method: as §4
[22] = Plasma concentration in Swiss mouse at 10 mg/kg, po after 1 hr; type: ADME, organism-based; set-up: dose 10 mg/kg, route oral; summary of the method: as §2
Trypanosoma cruzi [23] = test: Antitrypanosomal activity against trypomastigotes of Trypanosoma cruzi Tulahuen infected in Swiss mouse model of chagas disease assessed as increase of host survival at 20 mg/kg, po administered 8 days after post infection qd for 5 days; type: functional, organism-based; set-up: dose 20 mg/kg
Trypanosoma cruzi [24] = test: Antitrypanosomal activity against trypomastigotes of Trypanosoma cruzi Tulahuen infected in Swiss mouse model of chagas disease assessed as decrease in parasite level in blood at 100 mg/kg, po administered 8 days after post infection qd for 5 days; type: functional; set-up: scale not given: the % may be the effect or the level left
[25] = Oral bioavailability in Sprague-Dawley rat at 15.2 mg/kg; type: ADME, organism-based; settings: in vivo; summary of the method: as §1
Trypanosoma cruzi [26] = test: Antitrypanosomal activity against trypomastigotes of Trypanosoma cruzi Tulahuen infected in Swiss mouse model of chagas disease assessed as increase of host survival at 50 mg/kg, po administered 8 days after post infection qd for 5 days; type: functional, organism-based; set-up: dose 50 mg/kg
[27] = Elimination half life in Sprague-Dawley rat at 4.2 mg/kg, iv; type: ADME, organism-based; set-up: dose 4.2 mg/kg, route intravenous; settings: in vivo, read-out: beta t1/2 (converted); summary of the method: as §1
[28] = Plasma concentration in Swiss mouse at 100 mg/kg, po after 1 hr; type: ADME, organism-based; set-up: dose 100 mg/kg, route oral
Summary of the method: (§5)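 Nonfasted male Swiss Outbred mice weighing 23.8−39.9 g, with food and water freely available, dosed by oral gavage as an aqueous solution or suspension. Plasma proteins precipitated with acetonitrile and compound quantified by LC-MS against standards made in blank mouse plasma. Lower limit of quantitation 0.001−0.015 μM.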

[29] = Plasma concentration in Swiss mouse at 100 mg/kg, po after 8 hrs; type: ADME, organism-based; set-up: dose 100 mg/kg, route oral; summary of the method: as §5
[30] = Therapeutic index, ratio of IC50 for rat L6 cells to IC50 for trypomastigotes of Trypanosoma cruzi Tulahuen; type: cell-based; settings: read-out: Ratio IC50
L6 = test: Cytotoxicity against rat L6 cells after 72 hrs by Alamar Blue assay; type: cell-based; settings: L6, 72 h
Summary of the method: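 L6 rat skeletal myoblasts in RPMI 1640 with 10% FBS. Exposed to compound for 72 h, seven-point serial dilutions in triplicate. Alamar Blue read at 570 and 630 nm. IC50 is the mean of at least two assays; podophyllotoxin used as control.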

[31] = Plasma concentration in Swiss mouse at 10 mg/kg, po after 8 hrs; type: ADME, organism-based; set-up: dose 10 mg/kg, route oral; summary of the method: as §2
Trypanosoma cruzi [32] = test: Antitrypanosomal activity against trypomastigotes of Trypanosoma cruzi Tulahuen infected in Swiss mouse model of chagas disease assessed as decrease in parasite level in blood at 20 mg/kg, po administered 8 days after post infection qd for 5 days; set-up: scale not given: the % may be the effect or the level left
[33] = Apparent volume of distribution at steady state in Sprague-Dawley rat at 4.2 mg/kg, iv; type: ADME, organism-based; set-up: dose 4.2 mg/kg, route intravenous; settings: in vivo, read-out: Vdss(app); summary of the method: as §1
[34] = Blood Clearance in Sprague-Dawley rat at 4.2 mg/kg, iv; type: ADME, organism-based; set-up: dose 4.2 mg/kg, route intravenous; settings: whole blood; summary of the method: as §1

## CC(C)Oc1ncc(C(O)(c2cccnc2)c2ccc(Cl)cc2F)cn1 (racemic)
Trypanosoma cruzi [1]
  IC50: 8 nM
CYP3A4/5 [2]
  IC50: 4400 nM
[3]
  half-life: 11.3 h
[4]
  Vd: 9.1 L/kg
[5]
  bioavailability: 7.4%
[6]
  clearance: 73.9 mL/min/kg
[7]
  solubility kinetic: 12.5 µg/mL (≈ 33.4 µM)

## CC[C@@H]([C@H](C)O)n1ncn(-c2ccc(N3CCN(c4ccc(OC[C@@H]5CO[C@@](Cn6cncn6)(c6ccc(F)cc6F)C5)cc4)CC3)cc2)c1=O [POSACONAZOLE]
CYP3A4/5 [8]
  inhibition at 20 µM: 98%
[9]
  concentration at 1 h: 6.4 µM
[10]
  concentration at 1 h: 6.3 µM
[11]
  concentration at 8 h: 13.6 µM
Trypanosoma cruzi [12]
  Activity: inactive
Trypanosoma cruzi [13]
  Activity: >99%
[14]
  concentration at 24 h: 3.8 µM
Trypanosoma cruzi [15]
  Activity: Active
Trypanosoma cruzi [16]
  Activity: 100%
[17]
  concentration at 8 h: 11.1 µM
Trypanosoma cruzi [18]
  Activity: 100%
Trypanosoma cruzi [19]
  Activity: Active
Trypanosoma cruzi [20]
  Activity: Active
Trypanosoma cruzi [21]
  Activity: 100%
[7]
  solubility kinetic: 3.1 µg/mL (≈ 4.42 µM)

## NC(=O)c1cccc(C(O)(c2ccc(Cl)cc2)c2cccnc2)c1 (racemic)
[22]
  concentration at 1 h: 6.8 µM
[9]
  concentration at 1 h: 13.7 µM
Trypanosoma cruzi [23]
  Activity: Active
Trypanosoma cruzi [24]
  Activity: >95%
[25]
  bioavailability: 95%
[10]
  concentration at 1 h: 10.3 µM
[11]
  concentration at 8 h: 1.9 µM
Trypanosoma cruzi [26]
  Activity: Active
[14]
  concentration at 24 h: 0.06 µM
[17]
  concentration at 8 h: 15.9 µM
Trypanosoma cruzi [1]
  IC50: 30 nM
[27]
  half-life: 6.1 h
CYP3A4/5 [2]
  IC50: 2600 nM
[28]
  concentration at 1 h: 19.5 µM
[29]
  concentration at 8 h: 6.5 µM
[30]
  selectivity ratio: > 500
L6
  IC50: > 100000 nM
[31]
  concentration at 8 h: 0.4 µM
Trypanosoma cruzi [32]
  Activity: 0%
[33]
  Vd: 3.6 L/kg
[34]
  clearance: 18.9 mL/min/kg
Trypanosoma cruzi [21]
  Activity: 65%
[7]
  solubility kinetic: 50 µg/mL (≈ 148 µM)
